# Key:
# Assay type in all cases: functional
# Vibrio parahaemolyticus = assay: Antimicrobial activity against Vibrio parahaemolyticus ATCC 33844 assessed as growth inhibition rate at 13.56 mg/l after 72 hr by spectrophotometry; conditions: ATCC 33844, 72 h, read-out: GI
# Listeria monocytogenes = assay: Antimicrobial activity against Listeria monocytogenes ATCC 19111 assessed as growth inhibition rate at 13.56 mg/l after 72 hr by spectrophotometry; conditions: ATCC 19111, 72 h, read-out: GI
# Procedure, shortened: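 L. monocytogenes was grown at 30 °C in tryptic soy broth, subcultured for 18 h, and exposed to pure volatile compounds (>95% purity). Growth was followed by Bioscreen C optical density every 24 h for 72 h against a 10% Tween 80 control.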
# Staphylococcus aureus = assay: Antimicrobial activity against Staphylococcus aureus ATCC 25923 assessed as growth inhibition rate at 13.56 mg/l after 72 hr by spectrophotometry; conditions: ATCC 25923, 72 h, read-out: GI
# Bacillus cereus = assay: Antimicrobial activity against Bacillus cereus ATCC 11778 assessed as growth inhibition rate at 13.56 mg/l after 72 hr by spectrophotometry; conditions: ATCC 11778, 72 h, read-out: GI
# Procedure, shortened: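 Pure volatile compounds (purity >95%; one at 90%) were tested against B. cereus ATCC 11778. The strain was grown at 30 °C in nutrient broth for 24 h, then subcultured for 18 h. Optical density was read in a Bioscreen C every 24 h for 72 h, with 10% Tween 80 as the control.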
# Salmonella typhimurium = assay: Antimicrobial activity against Salmonella enterica subsp. enterica serovar Typhimurium ATCC 14028 assessed as growth inhibition rate at 13.56 mg/l after 72 hr by spectrophotometry; conditions: ATCC 14028, 72 h, read-out: GI
# Procedure, shortened: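 Salmonella Typhimurium ATCC 14028 grown in nutrient broth at 30 °C, precultured 24 h, then subcultured 1:100 for 18 h before testing. Single volatile compounds (>95% pure) were added. OD was read every 24 h over 72 h in a Bioscreen C, with 10% Tween 80 as the comparison control.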
# Escherichia coli = assay: Antimicrobial activity against Escherichia coli O157:H7 ATCC 43894 assessed as growth inhibition rate at 13.56 mg/l after 72 hr by spectrophotometry; conditions: O157:H7 ATCC 43894, 72 h, read-out: GI
smiles,measurement,setting,value
CCC/C=C/CO,inhibition of growth at 13.56 µg/mL,Vibrio parahaemolyticus,38.6%
same,inhibition of growth at 13.56 µg/mL,Listeria monocytogenes,19.2%
same,inhibition of growth at 13.56 µg/mL,Staphylococcus aureus,29.5%
same,inhibition of growth at 13.56 µg/mL,Bacillus cereus,52.5%
same,inhibition of growth at 13.56 µg/mL,Salmonella typhimurium,29.1%
same,inhibition of growth at 13.56 µg/mL,Escherichia coli,31.8%
